From PubChem BioAssay
ABHD4 inh = ABHD4 (mouse) inhibition, primary FP screen; inhibition, % at 8.92 µM; AID 720543; purified mABHD4, FP-Rh probe fluorescence polarization; Q8VD66; hit rate 0.54% among 370,000;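 active = inhibition exceeding the mean over every tested compound plus 3 SD, cut at about 30% in these data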
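Assay system: Wild-type mouse ABHD4 protein | Medium: HEPES pH 7.0 buffer, 150 mM NaCl, 0.01% Pluronic F-127 | Incubation: Enzyme–compound pre-incubation 45 min, then probe 60 min, both 25 °C | Technique: Fluorescence polarization with parallel and perpendicular emission, 525/598 nm | Evaluation: % inhibition of FP-Rh probe binding versus controls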
HTRA1 inhibitor = inhibitors of human serine peptidase HTRA1; Q92743; recombinant HTRA1, FP-rhodamine activity-based probe, fluorescence polarization; inhibition, % at 5.96 µM; hit rate 0.5% among 340,000; in the data active = inhibition above about 36%
PRMT1 inh = blocks human protein arginine methyltransferase 1 | recombinant PRMT1, activity-based probe fluorescence polarization | inhibition, % at 2.79 µM | hit rate 1.3% among 370,000;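 active = inhibition above about 21% made by adding two undisclosed values, limit read from the data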
ATG4B inhibitor = inhibitors of human ATG4B cysteine protease; ATG4B cleavage of LC3-PLA2, NBD-HPC fluorescence, 1 h; Q9Y4P1; hit rate 0.51% among 340,000; AID 504462; inhibition, % at 8.33 µM; in the data active = inhibition above about 40%
Target sequence (Q9Y4P1 whole entry, looked up): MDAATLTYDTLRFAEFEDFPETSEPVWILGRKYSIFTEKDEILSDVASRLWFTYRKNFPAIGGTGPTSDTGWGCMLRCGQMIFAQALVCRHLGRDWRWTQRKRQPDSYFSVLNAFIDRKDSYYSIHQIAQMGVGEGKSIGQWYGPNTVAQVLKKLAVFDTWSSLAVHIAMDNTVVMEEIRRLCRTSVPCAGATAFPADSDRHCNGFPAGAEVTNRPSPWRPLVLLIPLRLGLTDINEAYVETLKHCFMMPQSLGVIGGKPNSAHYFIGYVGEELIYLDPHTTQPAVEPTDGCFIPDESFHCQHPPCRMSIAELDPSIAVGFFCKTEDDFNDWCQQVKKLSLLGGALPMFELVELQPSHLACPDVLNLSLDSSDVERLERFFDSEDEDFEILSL
SIAE primary = human SIAE inhibition, primary screen | SIAE FP-Rh probe binding, fluorescence polarization | inhibition, % at 9.66 µM | Q9HAT2 | AID 1053197 | hit rate 0.69% among 370,000;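 active = inhibition above a cutoff: mean of compounds within the control limits plus 3 SD of those, cut at about 17% in these data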
TCR CD3 inh = inhibitors of human TCR-CD3 interaction; inhibition, % at 9.4 µM; hit rate 0.37% among 360,000; TAMRA-labeled TCR probe fluorescence, biochemical; in the data active = inhibition above about 19%;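 also: recombinant mutant TCR 2C K166C tagged with TAMRA read by polarization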
mABHD4 conf = ABHD4 (mouse) inhibition, FP confirmation | shares compounds with ABHD4 inh | purified mABHD4, FP-Rh probe fluorescence polarization | inhibition, % at 8.92 µM | hit rate 55% among 1,800 | AID 720658;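 active = mean inhibition across replicates above the hit cutoff set in the primary screen, cut at about 30% in these data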
Of the large screens only hits and unclear results are named; the others gave an inactive call (follow-up assays come after a bar, where shown). Shown are actives, neighbours in structure and some others; about 2.9% of the full set was active somewhere.

CCOC(=O)CN(C(=O)CSc1nnc2c(n1)[nH]c1ccc(F)cc12)c1ccccc1	none
CCN(CC)S(=O)(=O)c1ccc(N/N=C/c2ccccc2OCC(=O)O)c([N+](=O)[O-])c1	ABHD4 inh 35 | mABHD4 conf 44
Oc1ccc(NC(=S)Nc2ccc(O)cc2)cc1	ABHD4 inh 49.2 | mABHD4 conf inactive
COc1ccc(Nc2ccc(C(=O)O)cc2[N+](=O)[O-])cc1	ABHD4 inh 49.2 | mABHD4 conf 43.1
Cc1cccc(Nc2ccc(C(=O)O)cc2[N+](=O)[O-])c1C	ABHD4 inh 36.8 | mABHD4 conf 29.6
CCN(CC)c1ccc(C(=O)NNC(=O)C2CSC3(C)CCC(=O)N23)cc1 (configuration not stated)	ABHD4 inh 39 | mABHD4 conf inactive
COc1ccc(CCNC(=O)Nc2ccc3c(c2)[C@@]2(CC(=O)N(CC(C)C)C2c2ccccc2)C(=O)N3C)cc1OC (some centres not stated)	none (no result: HTRA1 inhibitor, ATG4B inhibitor, TCR CD3 inh)
NC(=O)c1ccc(Nc2ccc([N+](=O)[O-])cc2[N+](=O)[O-])cc1	none
CC(=O)Nc1ccc(S(=O)(=O)Nc2nc3ccccc3nc2Nc2ccc(N)cc2)cc1	ABHD4 inh 40.0, PRMT1 inh 22.8 | mABHD4 conf inactive
Cc1cc(C)n(CC(=O)Nc2ccc3c(c2)OCO3)c(=O)c1C#N	ABHD4 inh 31.0 | mABHD4 conf inactive
Cc1cc(OC(=O)c2ccco2)c2c(C)cc(=O)oc2c1	none
COc1cc2c(cc1OC)-c1cc3ccc(OC)c(OC)c3c[n+]1CC2	none
CC(=O)Oc1cc2c3c(c1)/C(=C1/SC(=S)NC1=O)C(=O)N3C(C)(C)C=C2C	ABHD4 inh 61 | mABHD4 conf 101
CC1=C(C(=O)NCc2ccco2)C2(CCC(C)CC2)OC1=O (configuration not stated)	ABHD4 inh 31 | mABHD4 conf inactive
CCCCOCCCNC(=O)C[C@H]1C[C@@]2(C(=O)OC)C(=C[C@H](C(C)(C)C)O[C@@H]2C)N(Cc2ccco2)C1=O	none (no result: HTRA1 inhibitor, ATG4B inhibitor, TCR CD3 inh)
O=C(O)c1cccc2c1-c1ccccc1/C2=N\Nc1ccccc1	ABHD4 inh 38 | mABHD4 conf inactive
O=c1ccc2nc3ccccc3sc-2c1	ABHD4 inh 66, PRMT1 inh 22 (no result: HTRA1 inhibitor, ATG4B inhibitor) | mABHD4 conf 37
CCNC(=S)NNC(=O)c1ccccn1	ABHD4 inh 54 | mABHD4 conf 55
CC(C)N(Cc1cn(Cc2ccccc2)nn1)S(=O)(=O)c1ccc(F)cc1Br	none (no result: HTRA1 inhibitor, ATG4B inhibitor, TCR CD3 inh)
N#CC1=C(N)C2=CCCC[C@H]2[C@H](c2ccc(Br)cc2)C1(C#N)C#N	none (no result: ABHD4 inh, PRMT1 inh, SIAE primary, TCR CD3 inh)
O=C(O)c1ccc(Nc2ccc(F)c(F)c2)c([N+](=O)[O-])c1	ABHD4 inh 31.7 | mABHD4 conf 31.9
O=C(CSc1nnc(-c2cnccn2)n1-c1ccccc1)Nc1ccc2cn[nH]c2c1	none (no result: HTRA1 inhibitor, ATG4B inhibitor, TCR CD3 inh)
COc1ccccc1C(=O)N1CCN(C(=O)[C@@H](Cc2ccccc2)NC(=O)[C@H]2O[C@@H](n3ccc(N)nc3=O)[C@H](O)[C@@H]2O)CC1	none (no result: HTRA1 inhibitor, ATG4B inhibitor)
COc1ccc(COC[B-](F)(F)F)cc1	ABHD4 inh 43.6 (no result: ATG4B inhibitor) | mABHD4 conf inactive
COC(=O)C1=C(C)N(Cc2ccc(C(F)(F)F)cc2)C(=NCc2ccccc2)NC1c1cccc(F)c1 (configuration not stated)	ABHD4 inh 33.8 (no result: HTRA1 inhibitor, ATG4B inhibitor) | mABHD4 conf 45.8
O=C1/C(=C2\C(=O)N(Cc3ccc(F)cc3)c3ccccc32)SC(=S)N1CCS(=O)(=O)O	ABHD4 inh 75.8 | mABHD4 conf 100.4
CCN(CC)CCCNC(=O)c1cn(C(C)c2ccccc2)nn1 (configuration not stated)	none (no result: HTRA1 inhibitor, ATG4B inhibitor, TCR CD3 inh)
O=C1CS/C(=C\[N+](=O)[O-])N1c1ccccc1	ABHD4 inh 31 | mABHD4 conf inactive
CC(=O)Oc1ccc2c(=O)c(Oc3ccccc3)c(C)oc2c1OC(C)=O	ABHD4 inh 41.9 | mABHD4 conf inactive
O=C(CCCN1C(=O)/C(=C\c2ccccc2)SC1=S)Nc1ccc(O)cc1C(=O)O	none
CCOc1ccc(Nc2ccc(C(=O)O)cc2[N+](=O)[O-])cc1	ABHD4 inh 59.6 | mABHD4 conf 44.8
CN(Cc1ccccc1F)C(=O)Cn1c(-c2cncs2)nc2ccccc21	none (no result: HTRA1 inhibitor, ATG4B inhibitor, TCR CD3 inh)
CCC(NC(=O)CN1CCN(c2cccc(OC)c2)CC1)c1ccccc1 (configuration not stated)	none (no result: HTRA1 inhibitor, ATG4B inhibitor, TCR CD3 inh)
CC(Sc1nc(N)cc(=O)[nH]1)C(=O)Nc1cccc(Cl)c1 (configuration not stated)	none
CCOC(=O)NC(=O)/C(C#N)=C\Nc1sccc1C(=O)OC	ABHD4 inh 63, PRMT1 inh 56 | mABHD4 conf inactive
CCC(C)Nc1nc(-c2cccc(OC)c2O)nc2ccccc12 (configuration not stated)	ABHD4 inh 34 | mABHD4 conf 37
COc1ccc(-n2c(SCC(=O)Nc3ccccc3-c3ccccc3)nnc2-c2ccccc2)cc1	none (no result: HTRA1 inhibitor, ATG4B inhibitor, TCR CD3 inh)
CC(=O)Nc1ccc2ccccc2c1	none (no result: ABHD4 inh, PRMT1 inh, SIAE primary, TCR CD3 inh)
CC(=O)Nc1ccc(S(=O)(=O)Nc2nc3ccccc3nc2Nc2ccc(C(=O)O)c(O)c2)cc1	ABHD4 inh 42.6 | mABHD4 conf 43.1
COc1ccc(-n2sc3c(c2=S)-c2cc(OC)ccc2NC3(C)C)cc1	none
C/C(=N\Nc1cccc(C(=O)O)c1)c1cc2ccccc2o1	ABHD4 inh 32 | mABHD4 conf 30
O=C(NNC(=O)c1nc2ccccc2[nH]1)OCc1ccccc1	ABHD4 inh 36 | mABHD4 conf inactive
COC(=O)C1=C(C)N(Cc2cccc(C(F)(F)F)c2)C(=NCc2ccc(C(F)(F)F)cc2)NC1c1ccc(F)cc1 (configuration not stated)	ABHD4 inh 35.0 (no result: HTRA1 inhibitor, ATG4B inhibitor) | mABHD4 conf 43.9
Oc1ccc2ccccc2c1C=NNc1ccccn1	ABHD4 inh 36 | mABHD4 conf inactive
CC(C)(C)C(=O)N1CCN(c2nc3ccc(Br)cc3s2)CC1	none
Cc1cc(C)c(NC(=O)COC(=O)C2=COCCO2)c(C)c1	none (no result: ATG4B inhibitor)
Cc1ccc(NC(=O)CN2C(=O)N/C(=C\c3cccn3-c3cccc(C(=O)O)c3)C2=O)cc1	none (no result: ABHD4 inh, PRMT1 inh, SIAE primary, TCR CD3 inh)
COc1ccccc1NS(=O)(=O)c1ccc(N/N=C/c2ccccc2OCC(=O)O)c([N+](=O)[O-])c1	ABHD4 inh 60 | mABHD4 conf 61
CC(C)CNC(=O)OCc1cn(Cc2ccccc2Cl)nn1	none (no result: HTRA1 inhibitor, ATG4B inhibitor, TCR CD3 inh)
Cc1ccc(-c2nc(C(F)(F)F)cc(=O)[nH]2)cc1	none
O=C(C1CCCCC1)N1CCN(c2ccccc2F)CC1	ABHD4 inh 45 | mABHD4 conf inactive
CCN1C(=O)c2cccc3c(N)ccc(c23)C1=O	ABHD4 inh 33, PRMT1 inh 172 | mABHD4 conf 58
